Data: ChEMBL document CHEMBL2331117 (J Med Chem, 2013)

Key:
[1] = biological target: Dual specificity mitogen-activated protein kinase kinase 1 (Homo sapiens, UniProt Q02750); experiment: Inhibition of MEK1 (unknown origin)
[2] = Plasma protein binding in human at 5 uM; format: ADME, cell-free; settings: read-out: PPB (converted)
Mus musculus [3] = experiment: In vivo inhibition of mTORC1-mediated phosphorylation of pS6 at (serine 240/244) in human MCF7 cells xenografted into athymic nude mouse at 100 mg/kg, po after 24 hrs by Western blotting analysis relative to control; format: functional; settings: MCF7, 24 h
In short: (§1)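 MCF-7 cells (DMEM, 10% FBS) were implanted subcutaneously at 5 × 10^6 cells in 50% cold HBSS/50% growth-factor-reduced matrigel into the hindflank of 5−8 week old female nude mice. At tumor size 40−150 mg, mice received a single oral dose of 100 mg/kg. Tumor lysates were pooled per group. Phospho-AKT (S473, T308), p70S6K (T389), S6 (S240/244) and 4E-BP1 (T37/46) were measured by Western blot normalized to α-tubulin.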

Mus musculus [4] = experiment: In vivo inhibition of mTORC1-mediated phosphorylation of 4EBP1 at ([…]) in human PC3 cells xenografted into athymic nude mouse at 100 mg/kg, po after 24 hrs by Western blotting analysis relative to control; format: functional; settings: PC-3, 24 h
In short: (§2)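 PC-3 cells grown in DMEM with 20% FBS were implanted subcutaneously at 3 × 10^6 cells in ice-cold HBSS into the hindflank of 5−8 week old male nude mice. At tumor size 200−500 mg, mice received a single oral dose of 100 mg/kg. Plasma and tumors were collected at 1, 4, 8, 16, 24 and 32 h. Tumor lysates from each group (n = 5) were pooled. Phospho-proteins were quantified by Western blot and normalized to α-tubulin.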

Mus musculus [5] = experiment: In vivo inhibition of mTORC1-mediated phosphorylation of pS6 at (serine 240/244) in human PC3 cells xenografted into athymic nude mouse at 100 mg/kg, po after 8 hrs by Western blotting analysis relative to control; format: functional; settings: PC-3, 8 h; in short: as §2
Mus musculus [6] = experiment: In vivo inhibition of mTORC1-mediated phosphorylation of p70S6K at […] in human PC3 cells xenografted into athymic nude mouse at 100 mg/kg, po after 4 hrs by Western blotting analysis relative to control; format: functional; settings: PC-3, 4 h; in short: as §2
Mus musculus [7] = experiment: In vivo inhibition of mTORC1-mediated phosphorylation of p70S6K at […] in human MCF7 cells xenografted into athymic nude mouse at 100 mg/kg, po after 16 hrs by Western blotting analysis relative to control; format: functional; settings: MCF7, 16 h; in short: as §1
Cytochrome P450 2D6 = Cytochrome P450 2D6 (Homo sapiens, UniProt P10635); experiment: Inhibition of CYP2D6 (unknown origin); format: ADME
[8] = biological target: Phosphatidylinositol 4,5-bisphosphate 3-kinase catalytic subunit alpha isoform (Homo sapiens, UniProt P42336); experiment: Inhibition of PI3Kalpha (unknown origin) using PIP2 as substrate after 2 hrs by luminescence assay
[9] = biological target: Phosphatidylinositol 4,5-bisphosphate 3-kinase catalytic subunit gamma isoform (Homo sapiens, UniProt P48736); experiment: Inhibition of PI3Kgamma (unknown origin)
[10] = Cmax in athymic nude mouse at 10 mg/kg, iv; format: ADME, organism-based; design: dose 10 mg/kg, route intravenous; settings: in vivo
In short: (§3)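 Single-dose PK: female athymic nude mice (10 mg/kg), female CD rats and male beagle dogs (3 mg/kg), male cynomolgus monkeys (3 mg/kg), given iv and by oral gavage. Solution in EPW (5% ethanol/45% PEG400/water), with 1:2 HCl (m/m) for mouse, rat and dog and 1:1.5 HCl (m/m) for monkey. Plasma levels followed over 24 h.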

[11] = AUC (0 to infinity) in CD rat at 3 mg/kg, po; format: ADME, organism-based; design: time infinity, dose 3 mg/kg, route oral; settings: plasma; in short: as §3
Mus musculus [12] = experiment: In vivo inhibition of mTORC1-mediated phosphorylation of pS6 at (serine 240/244) in human MCF7 cells xenografted into athymic nude mouse at 100 mg/kg, po after 32 hrs by Western blotting analysis relative to control; format: functional; settings: MCF7, 32 h; in short: as §1
[13] = AUC (0 to infinity) in athymic nude mouse at 10 mg/kg, po; format: ADME, organism-based; design: dose 10 mg/kg, route oral, time infinity; settings: plasma; in short: as §3
[14] = Plasma concentration in athymic mouse plasma xenografted with human MCF7 cells at 100 mg/kg, po after 16 hrs; format: ADME, organism-based; design: dose 100 mg/kg, route oral
In short: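 MCF-7 cells (5 × 10^6, in 50% cold HBSS/50% growth-factor-reduced matrigel) were implanted subcutaneously in the hindflank of 5–8 week old female nude mice. At 40–150 mg tumour size, mice received a single oral dose of 100 mg/kg, and plasma was sampled at the listed times after dosing.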

Mus musculus [15] = experiment: Inhibition of mTORC2-mediated phosphorylation of AKT at serine 473 in human PC3 cells xenografted into athymic nude mouse at 100 mg/kg, po after 1 hr by Western blotting analysis relative to control; format: functional; settings: PC-3, 1 h
In short: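 PC-3 cells (3 × 10^6, in ice-cold HBSS) were implanted subcutaneously in the hindflank of 5–8 week old male nude mice. At 200–500 mg tumour size, mice received a single oral dose. Tumours were collected at set times after dosing, homogenised and pooled per group (n=5). pAKT S473 was measured by Western blot and normalised to α-tubulin.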

[16] = AUC (0 to infinity) in athymic nude mouse at 10 mg/kg, iv; format: ADME, organism-based; design: time infinity, dose 10 mg/kg, route intravenous; settings: plasma; in short: as §3
Mus musculus [17] = experiment: In vivo inhibition of mTORC2-mediated phosphorylation of AKT at serine 473 in human MCF7 cells xenografted into athymic nude mouse at 100 mg/kg, po after 8 hrs by Western blotting analysis relative to control; format: functional; settings: MCF7, 8 h; in short: as §1
[18] = AUC (0 to infinity) in CD rat at 3 mg/kg, iv; format: ADME, organism-based; design: time infinity, dose 3 mg/kg, route intravenous; settings: plasma; in short: as §3
[19] = Oral bioavailability in athymic nude mouse at 10 mg/kg; format: ADME, organism-based; settings: in vivo
In short: (§4)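 For single-dose PK, compound was given intravenously and by oral gavage as a solution in EPW (5% ethanol/45% PEG400/water + 1:2 HCl m/m). Doses were 10 mg/kg in female athymic nude mice and 3 mg/kg in female CD rats and male beagle dogs.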

[20] = Clearance in Beagle dog at 3 mg/kg, iv; format: ADME, organism-based, Canis lupus familiaris; design: dose 3 mg/kg, route intravenous; settings: in vivo; in short: as §3
Cytochrome P450 3A4 = Cytochrome P450 3A4 (Homo sapiens, UniProt P08684); experiment: Inhibition of CYP3A4 (unknown origin); format: ADME
[21] = biological target: Mast/stem cell growth factor receptor Kit (Homo sapiens, UniProt P10721); experiment: Inhibition of KIT (unknown origin)
[22] = biological target: Platelet-derived growth factor receptor beta (Homo sapiens, UniProt P09619); experiment: Inhibition of PDGFRbeta (unknown origin)
[23] = Oral bioavailability in CD rat at 3 mg/kg; format: ADME, organism-based; settings: in vivo; in short: as §4
Mus musculus [24] = experiment: In vivo inhibition of mTORC2-mediated phosphorylation of AKT at serine 473 in human PC3 cells xenografted into athymic nude mouse at 100 mg/kg, po after 24 hrs by Western blotting analysis relative to control; format: functional; settings: PC-3, 24 h; in short: as §2
Mus musculus [25] = experiment: In vivo inhibition of mTORC1-mediated phosphorylation of pS6 at (serine 240/244) in human MCF7 cells xenografted into athymic nude mouse at 100 mg/kg, po after 16 hrs by Western blotting analysis relative to control; format: functional; settings: MCF7, 16 h; in short: as §1
[26] = biological target: Hepatocyte growth factor receptor (Homo sapiens, UniProt P08581); experiment: Inhibition of MET (unknown origin)
Hepatocyte growth factor receptor, sequence (P08581 whole entry): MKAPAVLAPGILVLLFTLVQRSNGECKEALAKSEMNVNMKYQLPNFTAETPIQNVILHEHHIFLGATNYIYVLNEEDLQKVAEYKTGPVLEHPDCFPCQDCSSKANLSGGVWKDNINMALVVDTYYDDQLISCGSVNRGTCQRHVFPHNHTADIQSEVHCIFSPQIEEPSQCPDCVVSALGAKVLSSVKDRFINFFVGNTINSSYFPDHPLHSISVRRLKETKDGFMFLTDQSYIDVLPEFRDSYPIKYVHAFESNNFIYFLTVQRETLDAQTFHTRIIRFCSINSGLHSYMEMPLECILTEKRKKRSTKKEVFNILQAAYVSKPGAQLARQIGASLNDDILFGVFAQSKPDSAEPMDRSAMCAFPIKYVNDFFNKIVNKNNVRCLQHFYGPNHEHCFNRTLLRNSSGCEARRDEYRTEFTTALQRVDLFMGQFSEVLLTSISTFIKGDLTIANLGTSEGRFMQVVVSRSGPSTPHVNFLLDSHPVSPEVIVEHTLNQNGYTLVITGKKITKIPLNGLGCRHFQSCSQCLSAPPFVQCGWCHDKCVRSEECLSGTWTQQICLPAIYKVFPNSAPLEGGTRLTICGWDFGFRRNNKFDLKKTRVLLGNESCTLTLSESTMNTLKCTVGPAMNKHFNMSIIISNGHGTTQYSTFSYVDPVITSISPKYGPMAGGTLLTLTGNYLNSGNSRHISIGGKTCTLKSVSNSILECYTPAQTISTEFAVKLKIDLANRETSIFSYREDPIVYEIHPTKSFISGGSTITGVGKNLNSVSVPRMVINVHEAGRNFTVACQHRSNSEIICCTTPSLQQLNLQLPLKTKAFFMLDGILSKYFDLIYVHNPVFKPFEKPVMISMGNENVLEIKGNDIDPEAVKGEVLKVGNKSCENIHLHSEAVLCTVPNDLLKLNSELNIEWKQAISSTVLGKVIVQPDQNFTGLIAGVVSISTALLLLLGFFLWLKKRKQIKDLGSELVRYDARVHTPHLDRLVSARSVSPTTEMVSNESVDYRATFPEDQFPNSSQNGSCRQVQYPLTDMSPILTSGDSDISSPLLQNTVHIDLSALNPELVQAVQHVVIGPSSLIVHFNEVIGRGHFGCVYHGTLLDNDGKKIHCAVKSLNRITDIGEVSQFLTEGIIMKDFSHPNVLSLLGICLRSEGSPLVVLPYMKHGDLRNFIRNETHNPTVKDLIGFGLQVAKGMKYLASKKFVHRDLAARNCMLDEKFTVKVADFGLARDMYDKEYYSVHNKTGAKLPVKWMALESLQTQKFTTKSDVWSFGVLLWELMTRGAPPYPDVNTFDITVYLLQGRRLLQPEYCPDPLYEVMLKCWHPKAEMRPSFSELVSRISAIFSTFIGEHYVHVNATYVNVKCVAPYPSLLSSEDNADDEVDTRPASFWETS

Phosphatidylinositol 4,5-bisphosphate 3-kinase catalytic subunit gamma isoform, sequence (P48736 whole entry, canonical isoform): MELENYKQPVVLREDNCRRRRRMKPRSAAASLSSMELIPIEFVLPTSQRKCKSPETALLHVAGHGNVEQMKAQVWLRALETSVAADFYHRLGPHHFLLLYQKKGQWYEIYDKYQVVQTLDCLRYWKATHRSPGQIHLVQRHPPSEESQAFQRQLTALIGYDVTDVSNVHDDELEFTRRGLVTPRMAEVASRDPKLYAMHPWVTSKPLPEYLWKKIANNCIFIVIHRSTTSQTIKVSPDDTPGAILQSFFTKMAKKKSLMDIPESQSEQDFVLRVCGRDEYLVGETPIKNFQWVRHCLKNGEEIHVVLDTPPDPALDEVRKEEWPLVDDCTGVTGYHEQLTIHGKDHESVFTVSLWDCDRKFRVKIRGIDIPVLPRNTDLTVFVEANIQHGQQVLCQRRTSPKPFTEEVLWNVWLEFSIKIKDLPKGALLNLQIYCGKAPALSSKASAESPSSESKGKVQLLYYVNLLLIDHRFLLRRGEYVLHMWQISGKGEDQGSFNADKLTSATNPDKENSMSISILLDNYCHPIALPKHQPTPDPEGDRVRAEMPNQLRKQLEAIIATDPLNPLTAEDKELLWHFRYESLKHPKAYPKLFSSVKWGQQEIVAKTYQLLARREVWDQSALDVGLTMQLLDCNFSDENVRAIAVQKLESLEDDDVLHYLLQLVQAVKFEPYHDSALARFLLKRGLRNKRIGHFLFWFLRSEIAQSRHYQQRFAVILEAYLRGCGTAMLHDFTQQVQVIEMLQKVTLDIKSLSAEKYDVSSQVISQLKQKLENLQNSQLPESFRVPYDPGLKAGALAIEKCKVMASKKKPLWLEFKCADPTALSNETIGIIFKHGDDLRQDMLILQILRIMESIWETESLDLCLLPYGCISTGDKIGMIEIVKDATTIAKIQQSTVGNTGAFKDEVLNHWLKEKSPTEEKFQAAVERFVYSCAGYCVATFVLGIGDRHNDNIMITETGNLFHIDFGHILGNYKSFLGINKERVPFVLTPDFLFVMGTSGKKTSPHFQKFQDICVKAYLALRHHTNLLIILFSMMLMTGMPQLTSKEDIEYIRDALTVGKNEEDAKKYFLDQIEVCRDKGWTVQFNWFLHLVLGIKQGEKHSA
Platelet-derived growth factor receptor beta, sequence (P09619 whole entry): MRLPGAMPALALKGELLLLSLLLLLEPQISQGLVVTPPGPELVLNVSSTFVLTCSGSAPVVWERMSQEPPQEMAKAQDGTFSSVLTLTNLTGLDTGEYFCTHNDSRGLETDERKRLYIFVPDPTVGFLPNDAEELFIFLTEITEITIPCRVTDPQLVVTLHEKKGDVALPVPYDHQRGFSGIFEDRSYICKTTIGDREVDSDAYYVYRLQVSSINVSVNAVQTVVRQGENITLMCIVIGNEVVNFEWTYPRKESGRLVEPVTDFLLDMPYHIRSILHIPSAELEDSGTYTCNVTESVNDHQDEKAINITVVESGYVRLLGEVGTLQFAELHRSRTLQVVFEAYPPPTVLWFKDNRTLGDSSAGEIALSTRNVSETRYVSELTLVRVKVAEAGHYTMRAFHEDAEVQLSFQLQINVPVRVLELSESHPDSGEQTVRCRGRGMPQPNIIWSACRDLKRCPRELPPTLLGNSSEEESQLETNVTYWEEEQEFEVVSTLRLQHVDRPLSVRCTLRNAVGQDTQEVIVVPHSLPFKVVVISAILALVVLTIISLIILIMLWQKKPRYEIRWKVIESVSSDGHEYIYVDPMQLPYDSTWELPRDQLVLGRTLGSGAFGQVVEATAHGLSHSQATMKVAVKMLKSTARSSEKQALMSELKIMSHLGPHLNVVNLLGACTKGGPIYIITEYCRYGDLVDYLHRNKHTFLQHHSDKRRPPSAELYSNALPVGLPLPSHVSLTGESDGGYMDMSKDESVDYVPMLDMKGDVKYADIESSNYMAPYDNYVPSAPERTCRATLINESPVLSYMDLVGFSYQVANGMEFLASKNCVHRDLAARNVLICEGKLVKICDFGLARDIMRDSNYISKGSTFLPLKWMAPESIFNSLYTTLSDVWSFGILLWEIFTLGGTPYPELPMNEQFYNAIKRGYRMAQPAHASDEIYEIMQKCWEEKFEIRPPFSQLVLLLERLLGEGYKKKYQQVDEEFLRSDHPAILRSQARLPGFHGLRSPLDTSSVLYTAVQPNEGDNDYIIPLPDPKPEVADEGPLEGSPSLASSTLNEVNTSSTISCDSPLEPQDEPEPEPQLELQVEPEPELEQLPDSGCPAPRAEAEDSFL
Mast/stem cell growth factor receptor Kit, sequence (P10721 whole entry): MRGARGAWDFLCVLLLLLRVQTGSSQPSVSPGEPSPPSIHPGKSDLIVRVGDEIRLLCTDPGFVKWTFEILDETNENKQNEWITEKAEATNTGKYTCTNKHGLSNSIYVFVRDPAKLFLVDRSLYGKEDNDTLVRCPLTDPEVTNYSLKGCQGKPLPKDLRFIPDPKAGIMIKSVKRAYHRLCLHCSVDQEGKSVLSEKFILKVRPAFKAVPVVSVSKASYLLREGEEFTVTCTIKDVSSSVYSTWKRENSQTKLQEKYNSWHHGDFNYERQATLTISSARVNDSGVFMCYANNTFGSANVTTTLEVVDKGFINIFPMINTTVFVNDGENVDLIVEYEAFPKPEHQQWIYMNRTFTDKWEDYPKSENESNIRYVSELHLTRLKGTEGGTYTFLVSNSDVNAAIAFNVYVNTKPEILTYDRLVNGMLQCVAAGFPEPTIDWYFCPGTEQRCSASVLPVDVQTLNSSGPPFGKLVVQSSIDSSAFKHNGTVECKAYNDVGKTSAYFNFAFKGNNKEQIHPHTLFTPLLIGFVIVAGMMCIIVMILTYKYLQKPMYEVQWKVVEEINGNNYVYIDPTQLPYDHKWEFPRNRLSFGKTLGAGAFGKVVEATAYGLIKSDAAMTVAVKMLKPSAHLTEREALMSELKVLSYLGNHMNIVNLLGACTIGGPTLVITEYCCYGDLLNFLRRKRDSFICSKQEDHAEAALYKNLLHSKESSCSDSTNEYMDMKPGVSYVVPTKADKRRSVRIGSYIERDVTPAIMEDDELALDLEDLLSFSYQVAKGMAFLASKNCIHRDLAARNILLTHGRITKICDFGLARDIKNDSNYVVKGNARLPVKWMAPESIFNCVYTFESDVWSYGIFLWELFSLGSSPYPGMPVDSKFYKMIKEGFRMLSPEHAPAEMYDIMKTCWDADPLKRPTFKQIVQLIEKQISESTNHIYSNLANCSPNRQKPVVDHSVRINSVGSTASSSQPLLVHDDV
Cytochrome P450 3A4, sequence (P08684 whole entry): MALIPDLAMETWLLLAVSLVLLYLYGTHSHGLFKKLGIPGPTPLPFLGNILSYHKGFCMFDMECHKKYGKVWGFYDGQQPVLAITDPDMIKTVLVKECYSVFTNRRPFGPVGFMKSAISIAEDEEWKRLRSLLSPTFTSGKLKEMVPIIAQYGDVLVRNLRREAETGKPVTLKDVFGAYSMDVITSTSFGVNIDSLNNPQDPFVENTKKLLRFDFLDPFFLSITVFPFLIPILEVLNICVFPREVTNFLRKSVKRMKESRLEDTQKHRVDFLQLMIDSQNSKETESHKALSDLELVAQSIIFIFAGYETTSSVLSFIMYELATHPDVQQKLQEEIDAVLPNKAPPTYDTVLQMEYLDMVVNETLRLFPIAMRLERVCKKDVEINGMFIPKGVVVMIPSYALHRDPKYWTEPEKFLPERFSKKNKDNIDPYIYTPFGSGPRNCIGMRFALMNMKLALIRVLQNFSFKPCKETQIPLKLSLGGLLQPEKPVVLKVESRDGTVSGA

With `Cc1c(C(=O)N2CCOc3ccc(-c4ccc(N)nc4)cc3C2)ccc(S(C)(=O)=O)c1F` the IC50 [1] was > 3.5 µM, the fraction unbound at 5 µM [2] was 0.14 and the inhibition in vivo at 100 mg/kg (Mus musculus [3]) was -24%. For the same molecule, the inhibition in vivo at 100 mg/kg (Mus musculus [4]) was 19%, the inhibition in vivo at 100 mg/kg (Mus musculus [5]) was 91% and the inhibition in vivo at 100 mg/kg (Mus musculus [6]) was 95%. For the same molecule, the inhibition in vivo at 100 mg/kg (Mus musculus [7]) was 41%, the INH (Cytochrome P450 2D6) was > 20 µM and the IC50 [8] was > 3 µM. The IC50 [9] was > 5 µM, the Cmax [10] was 9.14 µM and the AUC(0-inf) [11] was 0.952 µM·h. The inhibition in vivo at 100 mg/kg (Mus musculus [12]) was -3%, the AUC(0-inf) [13] was 2.51 µM·h and the concentration at 16 h [14] was 2.08 µM. It also gave an inhibition in vivo at 100 mg/kg (Mus musculus [15]) of 88%, an AUC(0-inf) [16] of 8 µM·h and an inhibition in vivo at 100 mg/kg (Mus musculus [17]) of 89%. It also gave an AUC(0-inf) [18] of 3.72 µM·h, a bioavailability [19] of 31.4% and a clearance [20] of 9.97 mL/min/kg. For the same molecule, the INH (Cytochrome P450 3A4) was 24.6 µM, the IC50 [21] was > 3.5 µM and the IC50 [22] was > 3.5 µM. For the same molecule, the bioavailability [23] was 25.6%, the inhibition in vivo at 100 mg/kg (Mus musculus [24]) was 5% and the inhibition in vivo at 100 mg/kg (Mus musculus [25]) was 36%. The IC50 [26] was > 3.5 µM.
